Legend:
Rattus norvegicus [1] = experiment: Anti cancer activity of compound was measured by final body weight(g) of rat in 100 mg/kg diet after MNU intravenous injection; assay type: functional
Outline: (§1)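 Female rats housed five per cage on 4% Teklad rodent diet; single intravenous MNU via jugular vein at 50 days of age. Retinoid mixed into diet (Patterson–Kelly liquid–solid blender; stability checked by HPLC) and fed continuously from 53 days of age; n = 20 per group; diet-only MNU control group. Weighed weekly; body weight and liver, uterus, ovary weights (g per 100 g body weight) taken at study end.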

Rattus norvegicus [2] = experiment: Anti cancer activity of compound was measured by weight of uterus in gram per 100 g body weight of rat in 100 mg/kg diet after MNU intravenous injection; assay type: functional; outline: as §1
Rattus norvegicus [3] = experiment: Anti cancer activity of compound was measured by weight of ovaries in gram per 100 g body weight of rat in 100 mg/kg diet after MNU intravenous injection; assay type: functional, Female gonad; outline: as §1
Rattus norvegicus [4] = experiment: Anti cancer activity of compound was measured by weight of liver in gram per 100 g body weight of rat in 200 mg/kg diet after MNU intravenous injection; assay type: functional; outline: as §1
Rattus norvegicus [5] = experiment: Anti cancer activity of compound was measured by weight of ovaries in gram per 100 g body weight of rat in 200 mg/kg diet after MNU intravenous injection; assay type: functional, Female gonad; outline: as §1
Rattus norvegicus [6] = experiment: Anti cancer activity of compound was measured by weight of liver in gram per 100 g body weight of rat in 100 mg/kg diet after MNU intravenous injection; assay type: functional; outline: as §1
Rattus norvegicus [7] = experiment: Anti cancer activity of compound was measured by final body weight(g) of rat in 200 mg/kg diet after MNU intravenous injection; assay type: functional; outline: as §1
Rattus norvegicus [8] = experiment: Anti cancer activity of compound was measured by weight of uterus in gram per 100 g body weight of rat in 200 mg/kg diet after MNU intravenous injection; assay type: functional; outline: as §1

CC(=C\C=C\C(C)=C\C(=O)O)/C=C1\CCCc2ccccc21
Body weight (Rattus norvegicus [1]): 271 g
Organ weight (Rattus norvegicus [2]): 0.16 g
Organ weight (Rattus norvegicus [3]): 0.046 g
Organ weight (Rattus norvegicus [4]): 3.11 g
Organ weight (Rattus norvegicus [5]): 0.052 g
Organ weight (Rattus norvegicus [6]): 2.96 g
Body weight (Rattus norvegicus [7]): 272 g
Organ weight (Rattus norvegicus [8]): 0.21 g
